# Screening results as filed in PubChem BioAssay.
# In the library only some 5% were active in any assay of this set; here they are far more common.
# CSC inhib – blocks cancer stem cells; cancer stem cell-like cells viability, luminescence; inhibition, % at 7.5 µM; 1.1% of 300,000 active; AID 2717; in the data active = inhibition above about 75%; tested in HMLE shEcad cells
# UPR XBP1 act – activators of adaptive arm of unfolded protein response (XBP1) | AID 463104 | activation, % at 20 µM | CHO-XBP1 luciferase reporter, IRE1-XBP1 UPR activation, luminescence; percent of tunicamycin response, DMSO as zero | 0.33% of 330,000 active;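 active = versus positive control, 20 µM dose yields 30% or more activation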;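 also: 100% = tunicamycin at 10 µg/mL and 0% = DMSO only wells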
#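 Material: IRE1-XBP1 luciferase reporter CHO line / Quantity: one thousand reporter cells per well / Buffer or medium: F12 with 10% serum / Compound: 20 µM single concentration, DMSO 1% / Times: 6 h treatment, 37 °C / Detection: Steady-Glo luciferase glow luminescence, 10 min after reagent addition / Benchmarks: tunicamycin high, DMSO low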
# CHOP UPR activ – activators of apoptotic arm of unfolded protein response (CHOP). CHO-CHOP luciferase reporter, UPR activation, luminescence; percent of tunicamycin response over DMSO baseline. activation, % at 10 µM. 0.34% of 330,000 active. AID 449763;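 active = at 10 µM dose, activation of 40% or more, normalized to positive control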;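 also: 100% = tunicamycin at 10 µg/mL and 0% = DMSO alone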
#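 Assay system: CHO cells with stable CHOP pathway luciferase reporter; Buffer or medium: F12 plus 10% serum; Times: 16-18 h cell attachment, then 6 h compound exposure, 37 °C; Signal: luciferase luminescence; Read-out basis: percent activation relative to tunicamycin control; Control set: tunicamycin high control, DMSO low control.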
# Beta apoptosis – blocks beta cell apoptosis | INS-1E cytokine-induced death, ATP luminescence, 48 h; percent of positive-control rescue, neutral wells zero | protection from apoptosis, % (concentration not given with the values) | 0.8% of 300,000 active | AID 435005;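 active = Every replicate reaches about 75%, or at least half do and their mean reaches it too, limit read from the data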;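 also: 0% = cytokine-treated negative control wells and 100% = positive control rescue; higher means more ATP so stronger rescue from cytokine killing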
# T cruzi repl – blocks replication of Trypanosoma cruzi; T. cruzi beta-gal in NIH3T3, luminescence, 90 h; inhibition, % (no concentration beside the values); 1.4% of 300,000 active;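 active = mean inhibition across valid replicates above about 55%, limit read from the data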;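 also: signal also drops with host cell toxicity which is not excluded here; 0% = plate median of DMSO wells and 100% = zero luminescence signal; higher percent means less beta-gal luminescence so fewer parasites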
#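 System – NIH/3T3 host cells with β-galactosidase reporter T. cruzi · Doses – single 50 nL compound addition per well in DMSO · Reagent – 5000 T. cruzi trypomastigotes/well · Medium – Low-serum DMEM with 2% FBS · Timing – ≥90 h infection period, 3 h prior cell attachment · Evaluation – parasite load inhibition, % · Technique – GalScreen luminescence, 60 min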
# Mdm2-MdmX inh – inhibitors of human Mdm2/MdmX interaction. O15151+Q00987. SaOS-2 split-luciferase Mdm2/MdmX complementation, luminescence. inhibition, % at 8 µM. 3% of 330,000 active. AID 485346;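 active = inhibition of at least 50% at 8 µM in the primary screen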
# Mdm2-MdmX conf – confirmation of human Mdm2/MdmX interaction inhibitors; shares compounds with Mdm2-MdmX inh; Mdm2-MdmX binding, luminescent assay; inhibition, % at 8 µM; 55% of 10,000 active; in the data active = inhibition above about 40%
# Full FLuc ctr – counter-screen for Mdm2/MdmX inhibitors: full-length luciferase; shares compounds with Mdm2-MdmX inh; SaOS-2 full-length luciferase counterscreen, luminescence; inhibition, % at 8 µM; 77% of 6,200 active; AID 504607;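 active = mean inhibition at 8 µM reaching about 37%, which flags the compound as non-specific, limit read from the data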;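 also: p53-null SaOS-2 cells with luciferase driven by a doxycycline-inducible promoter; compound on cells about two nights before reading with doxycycline added after day one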
# An asterisk follows results filed as active; ? = inconclusive; . = no result given.
SMILES,CSC inhib,UPR XBP1 act,CHOP UPR activ,Beta apoptosis,T cruzi repl,Mdm2-MdmX inh,Mdm2-MdmX conf,Full FLuc ctr
CCN1C(=O)/C(=C\c2nc3ccccc3c(=O)n2-c2ccccc2)c2ccccc21,.,7,4,.,24,51*,33,.
Cc1ccc(CO/N=C\Cc2snc(Sc3ncc(C(F)(F)F)cc3Cl)c2C#N)cc1,.,-1,1,-4,-22,18,.,.
COc1ccc(CCN(C)C(=O)c2cc(-c3ccccc3)nc3ccc(C)cc23)cc1OC,-19,-1,0,-5,19,2,.,.
COC(=O)c1ccc(Nc2cc(C)nc3ccc(C)cc23)cc1,30,0,0,32,8,100*,66*,52*
N=c1ccn2c(n1)O[C@H]1[C@H](O)[C@@H](CO)O[C@H]12,30,-1,-1,1,17,61*,64*,46*
COc1ccc(C(=O)Nc2ccccc2C(=O)N(Cc2ccco2)C(C(N)=O)C(C)C)cc1 (stereo not drawn),-4,0,2,-4,-2,66*,21,.
CC(C)N(C)S(=O)(=O)c1ccc(NC(=O)CSC(=S)N2CCCC2)cc1,-1,-1,0,2,-1,15,.,.
COc1ccc(C(CC(=O)c2ccc(C)cc2)C(C#N)C#N)cc1OC (stereo not drawn),73,1,2,-22,-40,56*,44*,47*
COCCN(Cc1nc(C(c2ccccc2)c2ccccc2)no1)C(C)C,-17,-5,1,0,-6,23,.,.
CCc1ccc2nc(N(CCCN(C)C)C(=O)c3ccc(S(=O)(=O)N4CCCc5ccccc54)cc3)sc2c1,?,27,2,20,61*,91*,30,.
COc1ccc(C(CNC(=O)C(=O)NC2CCCCC2)N2CCN(C)CC2)cc1 (stereo not drawn),-4,-4,1,.,-9,1,.,.
CCOC(=O)N1CCN(Cc2nc3ccc([N+](=O)[O-])cc3c(=O)n2-c2ccccc2F)CC1,15,-4,0,1,22,52*,41*,75*
CCOC(=O)c1c(C)n(C)c2ccc(O)c(CN(C)C)c12,-12,-1,-1,-1,-7,31,.,.
Cc1nc(SCc2nc3cc(Cl)c(F)cc3[nH]2)c2oc3ccccc3c2n1,.,7,0,16,.,92*,42*,32
CC(=O)c1cccc(Nc2c3c(nc4ccccc24)CCC3)c1,61,-1,1,26,-29,55*,70*,72*
CCOC(=O)c1ccc(N(C(=O)c2ccco2)C(C(=O)NC2CCCC2)c2ccncc2)cc1 (stereo not drawn),-22,3,5,5,6,14,.,.
O=C(NCCCSc1ccccc1)c1cc(Cl)ccc1O,.,-4,-2,0,-4,21,.,.
CN(C)CCCN(C(=O)CCc1ccccc1)c1nc2ccc(Cl)cc2s1,70,3,7,5,51,50*,35,54*
O=c1cc(-c2ccc(O)c(O)c2)oc2ccc3ccccc3c12,.,10,30,.,.,55*,74*,131*
Cn1c(=O)c2c(SCC(=O)N3CCCc4ccccc43)nc(CC(C)(C)C)nc2n(C)c1=O,0,-2,4,4,16,69*,26,.
O=C(N/N=C/c1cn(-c2ccccc2)nc1-c1cccnc1)c1ccccc1,-5,4,4,13,0,-11,.,.
COc1ccc(OC)c(S(=O)(=O)Nc2ccc(-c3ccc4nnc(C)n4n3)cc2)c1,29,6,1,-1,4,51*,61*,65*
COc1ccc(NS(=O)(=O)c2cc(NC(=O)c3ccc(=O)[nH]c3)ccc2N2CCCC2)cc1,133*,-4,2,1,-14,82*,73*,43*
O=C(N/N=C/c1ccc[nH]1)c1ccc(COc2cccc3cccnc23)cc1,100*,1,-1,100*,16,97*,83*,52*
CCCC1(c2ccccc2)NC(=O)N(CC(=O)NCc2ccc(C)cc2)C1=O (stereo not drawn),2,-2,-1,0,-8,-8,.,.
SMILES,CSC inhib,UPR XBP1 act,CHOP UPR activ,Beta apoptosis,T cruzi repl,Mdm2-MdmX inh,Mdm2-MdmX conf,Full FLuc ctr
COc1ccc2nc(NC(=O)/C=C/c3ccc4c(c3)OCO4)sc2c1,1,1,-1,.,-19,83*,52*,35
N/C(=C\C(=O)c1cc(Cl)ccc1O)C(Cl)(Cl)Cl,85*,15,40,12,53,95*,57*,54*
Cc1ccccc1/C=N/NC(=O)c1ccc(-n2cnnn2)cc1,4,1,0,-3,.,-28,.,.
O=C(Nc1ccc(F)cc1)c1cc(-c2ccccn2)nc2c(Cl)cccc12,-11,20,2,11,4,60*,46*,62*
CC1CCCC(NC(=O)COC(=O)COc2ccc(C#N)cc2)C1C (stereo not drawn),.,-2,1,6,.,-3,.,.
Cc1cc(-c2nnc(SCC(=O)Nc3ccccc3C(F)(F)F)o2)c(C)n1-c1ccccc1,-8,-7,-2,-2,13,75*,77*,103*
O=S1(=O)c2ccc(Br)cc2N2CCC[C@H]2CN1Cc1ccccc1,.,2,4,.,.,52*,51*,37*
Cc1cccc(NC(=S)NNc2ncc(C(F)(F)F)cc2Cl)c1,-18,-3,-2,10,-14,13,.,.
CS(=O)(=O)c1ccc(Cl)c(NC(=O)CNC(=O)c2ccc3c(c2)OCO3)c1,-15,1,0,-9,.,37,.,.
O=C(CN1C(=O)NC2(CCCC2)C1=O)Nc1cc(S(=O)(=O)N2CCCCC2)ccc1Cl,-16,0,0,-7,.,6,.,.
COc1cc(/C=C2\CC/C(=C\c3cc(OC)c(O)c(OC)c3)C2=O)cc(OC)c1O,86*,-2,-4,89*,.,97*,62*,26
COc1ccccc1NC(=O)c1nc(S(=O)(=O)Cc2ccccc2)ncc1Cl,-6,-10,-10,77*,38,97*,70*,51*
C=CC[C@@H](CC(=O)N(CCO)Cc1ccccc1)C(=O)NC[C@H](OC(=O)[C@@H](CC=C)Cc1ccc(F)cc1)c1ccccc1,30,-8,13,4,.,85*,71*,49*
O=C(CSc1nnnn1-c1ccccc1)Nc1ncc(Cc2cccc(Cl)c2Cl)s1,6,-2,3,1,6,56*,16,.
CNS(=O)(=O)c1ccc(NC(=O)c2cc(-c3ccncc3)nc3ccc(Cl)cc23)cc1,1,-6,1,-2,17,13,.,.
